Measured values: ChEMBL document CHEMBL1131139, “Synthesis and antibacterial activity of ketolides (6-O-methyl-3-oxoerythromycin derivatives): a new class of antibacterials highly potent against macrolide-resistant and -susceptible respiratory pathogens” (1998)
In brackets after ≈: the same amount, converted by molar mass.

What was measured:
[1] = In vitro inhibitory activity against Pneumococci PenR (65); type: functional
[2] = system: Streptococcus pyogenes; experiment: In Vivo evaluation for its effective dose against Streptococcus pyogenes (02A1UC1); type: functional
Outline: (§1)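 Male Charles River CD1 mice, 20-22 g, 10 per dose group, infected intraperitoneally with 0.5 mL diluted overnight broth culture (physiological buffer or 5% hog mucine) at 10-100 times the minimal lethal dose. Compound suspended in carboxymethylcellulose, 0.5 mL given orally immediately and 4 h postinfection. Survival followed 8-10 days; ED50 (unitary dose protecting 50% from death) by Litchfield-Wilcoxon probit method.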

[3] = system: Streptococcus pneumoniae; experiment: In Vivo evaluation for its effective dose against Streptococcus pneumoniae (030RO1 EryRi); type: functional; outline: as §1
[4] = system: Streptococcus pneumoniae; experiment: In vitro inhibitory activity against Streptococcus pneumoniae (EryRi 030SJ5i); type: functional
Outline: (§2)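 Two-fold agar dilution on Mueller-Hinton agar (pH 7.4). Inoculum from overnight plate cultures suspended in Mueller-Hinton broth, adjusted to 10^9 CFU/mL, diluted 1:200 and spotted by multipoint inoculator at about 10^4 CFU/spot. Plates incubated 37 °C for 20 h. MIC taken as lowest concentration with no visible growth.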

[5] = system: Streptococcus pneumoniae; experiment: In Vivo evaluation for its effective dose against Streptococcus pneumoniae (032UC1); type: functional; outline: as §1
[6] = system: Staphylococcus aureus; experiment: In vitro inhibitory activity against Staphylococcus aureus (011UC4); type: functional; outline: as §2
[7] = system: Staphylococcus aureus; experiment: In Vivo evaluation for its effective dose against Staphylococcus aureus (011GO25 EryRi.; type: functional; outline: as §1
[8] = system: Enterococcus; experiment: In vitro inhibitory activity against enterococci EryRi (19); type: functional
[9] = In vitro inhibitory activity against Pneumococci EryRc (34); type: functional
[10] = system: Haemophilus; experiment: In vitro inhibitory activity against Haemophilus AmpR (37); type: functional
[11] = system: Streptococcus pneumoniae; experiment: In Vivo evaluation for its effective dose against Streptococcus pneumoniae (030SJ6 EryRc); type: functional; outline: as §1
[12] = system: Streptococcus pneumoniae; experiment: In vitro inhibitory activity against Streptococcus pneumoniae (032UC1); type: functional; outline: as §2
[13] = system: Streptococcus pneumoniae; experiment: In vitro inhibitory activity against Streptococcus pneumoniae (EryRc 030SJ1); type: functional; outline: as §2
[14] = system: Streptococcus pneumoniae; experiment: In Vivo evaluation for its effective dose against Streptococcus pneumoniae (030SJ1 EryRc); type: functional; outline: as §1
[15] = system: Haemophilus influenzae; experiment: In vitro inhibitory activity against Haemophilus influenzae (351CB12); type: functional; outline: as §2
[16] = system: Haemophilus influenzae; experiment: In vitro inhibitory activity against Haemophilus influenzae (351HT3); type: functional; outline: as §2
[17] = system: Haemophilus influenzae; experiment: In Vivo evaluation for its effective dose against Haemophilus influenzae (351TO19 AmpR beta (-)); type: functional; outline: as §1
[18] = system: Streptococcus sp.; experiment: In vitro inhibitory activity against Streptococci EryRi (98); type: functional
[19] = system: Haemophilus influenzae; experiment: In Vivo evaluation for its effective dose against Haemophilus influenzae (351RD7 AmpR beta (+)); type: functional; outline: as §1
[20] = system: Staphylococcus epidermidis; experiment: In vitro inhibitory activity against Staphylococcus epidermidis (EryRi 012GO11i); type: functional; outline: as §2
[21] = system: Staphylococcus sp.; experiment: In vitro inhibitory activity against Staphylococci EryRi (65); type: functional
[22] = system: Streptococcus pneumoniae; experiment: In Vivo evaluation for its effective dose against Streptococcus pneumoniae (030Cr29 EryRc); type: functional; outline: as §1
[23] = system: Staphylococcus aureus; experiment: In vitro inhibitory activity against Staphylococcus aureus (EryRc 011CB20); type: functional; outline: as §2
[24] = system: Escherichia coli; experiment: In vitro inhibitory activity against Escherichia coli (250 UC5); type: functional; outline: as §2
[25] = system: Streptococcus pyogenes; experiment: In vitro inhibitory activity against Streptococcus pyogenes (02A1UC1); type: functional; outline: as §2
[26] = system: Streptococcus pneumoniae; experiment: In Vivo evaluation for its effective dose against Streptococcus pneumoniae (030MV2 EryRc); type: functional; outline: as §1
[27] = system: Staphylococcus aureus; experiment: In vitro inhibitory activity against Staphylococcus aureus (EryRi 011GO25i); type: functional; outline: as §2
[28] = system: Enterococcus; experiment: In vitro inhibitory activity against enterococci EryRc (13); type: functional
[29] = system: Streptococcus sp.; experiment: In vitro inhibitory activity against Streptococci EryR (27); type: functional
[30] = system: Haemophilus influenzae; experiment: In Vivo evaluation for its effective dose against Haemophilus influenzae (351GR1); type: functional; outline: as §1
[31] = system: Haemophilus; experiment: In vitro inhibitory activity against Haemophilus AmpS (43); type: functional
[32] = system: Staphylococcus aureus; experiment: In Vivo evaluation for its effective dose against Staphylococcus aureus (011UC4).; type: functional; outline: as §1
[33] = system: Staphylococcus epidermidis; experiment: In vitro inhibitory activity against Staphylococcus epidermidis (EryRc 011CB2)

For `CC[C@H]1OC(=O)[C@H](C)[C@@H](O[C@H]2C[C@@](C)(OC)[C@@H](O)[C@H](C)O2)[C@H](C)[C@@H](O[C@@H]2O[C@H](C)C[C@H](N(C)C)[C@H]2O)[C@](C)(O)C[C@@H](C)CN(C)[C@H](C)[C@@H](O)[C@]1(C)O` [AZITHROMYCIN], the MIC50 [1] was 2.5 mg/L (≈ 3.34 µM), the MIC90 [1] was 40 mg/L (≈ 53.4 µM) and the ED50 [2] was 16 mg/kg. The ED50 [3] was over 100 mg/kg, the MIC [4] was 40 mg/L (≈ 53.4 µM) and the ED50 [5] was over 50 mg/kg. It also gave an MIC [6] of 0.3 mg/L (≈ 0.401 µM), an ED50 [7] of over 100 mg/kg and an MIC50 [8] of 40 mg/L (≈ 53.4 µM). The MIC90 [8] was 40 mg/L (≈ 53.4 µM), the MIC50 [9] was 40 mg/L (≈ 53.4 µM) and the MIC90 [9] was 40 mg/L (≈ 53.4 µM). For the same molecule, the MIC50 [10] was 0.3 mg/L (≈ 0.401 µM), the MIC90 [10] was 1.2 mg/L (≈ 1.6 µM) and the ED50 [11] was over 100 mg/kg. It also gave an MIC [12] of 0.15 mg/L (≈ 0.2 µM), an MIC [13] of 40 mg/L (≈ 53.4 µM) and an ED50 [14] of over 100 mg/kg. It also gave an MIC [15] of 1.2 mg/L (≈ 1.6 µM), an MIC [16] of 1.2 mg/L (≈ 1.6 µM) and an ED50 [17] of 368 mg/kg. The MIC50 [18] was 40 mg/L (≈ 53.4 µM), the MIC90 [18] was 40 mg/L (≈ 53.4 µM) and the ED50 [19] was 117 mg/kg. For the same molecule, the MIC [20] was 40 mg/L (≈ 53.4 µM), the MIC50 [21] was 40 mg/L (≈ 53.4 µM) and the MIC90 [21] was 40 mg/L (≈ 53.4 µM). It also gave an ED50 [22] of over 100 mg/kg, an MIC [23] of 40 mg/L (≈ 53.4 µM) and an MIC [24] of 20 mg/L (≈ 26.7 µM). For the same molecule, the MIC [25] was 0.6 mg/L (≈ 0.801 µM), the ED50 [26] was over 100 mg/kg and the MIC [27] was 40 mg/L (≈ 53.4 µM). The MIC50 [28] was 10 mg/L (≈ 13.4 µM), the MIC90 [28] was 40 mg/L (≈ 53.4 µM) and the MIC50 [29] was 10 mg/L (≈ 13.4 µM). It also gave an MIC90 [29] of 40 mg/L (≈ 53.4 µM), an ED50 [30] of 109 mg/kg and an MIC50 [31] of 0.15 mg/L (≈ 0.2 µM). It also gave an MIC90 [31] of 1.2 mg/L (≈ 1.6 µM) and an ED50 [32] of 60 mg/kg.
For `CC[C@H]1OC(=O)[C@H](C)C(=O)[C@H](C)[C@@H](O[C@@H]2O[C@H](C)C[C@H](N(C)C)[C@H]2O)[C@](C)(OC)C[C@@H](C)C(=O)[C@H](C)[C@H]2N(CCCCc3ccnc4ccccc34)C(=O)O[C@]12C`, the MIC [4] was 0.02 mg/L (≈ 0.0251 µM), the MIC [6] was 0.04 mg/L (≈ 0.0503 µM) and the MIC [12] was 0.02 mg/L (≈ 0.0251 µM). For the same molecule, the MIC [33] was 40 mg/L (≈ 50.3 µM), the MIC [13] was 1.2 mg/L (≈ 1.51 µM) and the MIC [15] was 1.2 mg/L (≈ 1.51 µM). For the same molecule, the MIC [16] was 1.2 mg/L (≈ 1.51 µM), the MIC [20] was 0.15 mg/L (≈ 0.188 µM) and the MIC [24] was 40 mg/L (≈ 50.3 µM). For the same molecule, the MIC [25] was 0.02 mg/L (≈ 0.0251 µM) and the MIC [27] was 0.08 mg/L (≈ 0.101 µM).
